Tests used:
Assay type in all cases: functional
[1] = Antioxidant activity assessed as DPPH free radical scavenging activity measured after 30 mins by spectrophotometry
Summary of the method: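 DPPH radical scavenging in ethanolic solution with a final DPPH concentration of 100 µM. Absorbance read at 517 nm. Percent inhibition = (A control − A test)/A control, where the control is DPPH without sample. The inhibition-versus-concentration plot gives EC50, the concentration giving a 50% drop in absorbance. Mean ± S.D. of three independent trials.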

[2] = tested on: Staphylococcus aureus; experiment: Antibacterial activity against Staphylococcus aureus ATCC 25923 measured after 24 hrs by serial dilution method
[3] = tested on: Pseudomonas aeruginosa; experiment: Bactericidal activity against Pseudomonas aeruginosa PAO1 ATCC 15692 at 10 to 50 ug/ml measured after 1 hrs by serial dilution method relative to control
[4] = tested on: Pseudomonas aeruginosa; experiment: Bactericidal activity against Pseudomonas aeruginosa PAO1 ATCC 15692 at 50 to 100 ug/ml measured after 3 hrs by serial dilution method relative to control
[5] = tested on: Staphylococcus aureus; experiment: Bactericidal activity against Staphylococcus aureus ATCC 25923 at 1 to 10 ug/ml measured after 6 hrs by serial dilution method relative to control
[6] = tested on: Staphylococcus aureus; experiment: Bactericidal activity against Staphylococcus aureus ATCC 25923 at 200 ug/ml measured after 6 hrs by serial dilution method relative to control
[7] = tested on: Mycolicibacterium smegmatis; experiment: Antibacterial activity against Mycobacterium smegmatis MC2 155 ATCC 700084 assessed as colony forming units at 100 ug/ml measured after 24 hrs by serial dilution method (reference value: 84 +/- 4.35 10^3CFU)
Summary of the method: (§1)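 Bacteria were exposed to test compound over a range of µg/ml concentrations. Viable bacteria were counted by colony forming unit (CFU) assay at set time points (6 h and 24 h for M. smegmatis and S. aureus strains), and untreated bacteria served as the control. Percentage of population killed was calculated relative to the untreated control. Values are means ± S.D of three independent trials.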

[8] = tested on: Pseudomonas aeruginosa; experiment: Antibacterial activity against Pseudomonas aeruginosa PAO1 ATCC 15692 assessed as colony forming units at 1 ug/ml measured after 1 hr by serial dilution method (reference value: 85.33 +/- 4.04 10^8CFU)
[9] = tested on: Staphylococcus aureus; experiment: Antibacterial activity against methicillin-resistant Staphylococcus aureus ATCC 43300 assessed as colony forming units at 10 ug/ml measured after 6 hrs by serial dilution method (reference value: 64.33 +/- 3.51 10^6CFU); summary of the method: as §1
[10] = tested on: Staphylococcus aureus; experiment: Antibacterial activity against methicillin-resistant Staphylococcus aureus ATCC 43300 assessed as colony forming units at 200 ug/ml measured after 6 hrs by serial dilution method (reference value: 64.33 +/- 3.51 10^6CFU); summary of the method: as §1
[11] = tested on: Pseudomonas aeruginosa; experiment: Bactericidal activity against Pseudomonas aeruginosa PAO1 ATCC 15692 at 50 ug/ml measured after 1 hr by serial dilution method relative to control
[12] = tested on: Pseudomonas aeruginosa; experiment: Bactericidal activity against Pseudomonas aeruginosa PAO1 ATCC 15692 at 50 ug/ml measured after 3 hrs by serial dilution method relative to control
[13] = tested on: Staphylococcus aureus; experiment: Bactericidal activity against Staphylococcus aureus ATCC 25923 at 100 ug/ml measured after 6 hrs by serial dilution method relative to control
[14] = tested on: Staphylococcus aureus; experiment: Bactericidal activity against Staphylococcus aureus ATCC 25923 at 100 ug/ml measured after 24 hrs by serial dilution method relative to control

SMILES	EC50 [1] [µM]	Activity [2]	Activity [3] [%]	Activity [4] [%]	Activity [5] [%]	Activity [6] [%]	Activity [7] [×10³ CFU]	Activity [8] [×10⁸ CFU]	Activity [9] [×10⁶ CFU]	Activity [10] [×10⁶ CFU]	Activity [11] [%]	Activity [12] [%]	Activity [13] [%]	Activity [14] [%]
Cc1ccc(O)c(NC(=O)/C=C/c2ccc(O)c(O)c2)c1	6.57	Dose-dependent effect	50	50	60.9	93.8	36.33	62	44.66	6.66	–	–	–	–
O=C(/C=C/c1ccc(O)c(O)c1)Nc1ccccc1Nc1ccccc1	14.7	Dose-dependent effect	–	–	–	–	8	61	48	–	58.9	62.1	92.3	84.9

Source: ChEMBL document CHEMBL3868627, “Radical scavenging and antibacterial activity of caffemides against gram positive, gram negative and clinical drug resistance bacteria” (Bioorg Med Chem Lett, 2016)
